Measurements taken from ChEMBL document CHEMBL3797189, “Small Molecule Inhibitors of Cyclophilin D To Protect Mitochondrial Function as a Potential Treatment for Acute Pancreatitis” (J Med Chem, 2016).
Calls of active or inactive are those of the source. The rule behind the calls is not given here.

Experiments:
Pancreatic acinar cell [1] = assay: Inhibition of taurolithocholate acid 3-sulfate-induced necrosis in human pancreatic acinar cells at 10 uM after 30 mins by propidium iodide staining based confocal microscopic analysis; type: functional
Pancreatic acinar cell [2] = assay: Inhibition of taurolithocholate acid 3-sulfate-induced change in mitochondrial membrane potential in CD1 mouse pancreatic acinar cells at 0.1 to 10 uM after 30 mins by tetramethyl rhodamine methyl ester dye based fluorescence analysis; type: functional, cell membranes
[3] = Cytotoxicity against CD1 mouse pancreatic acinar cells at 0.1 to 10 uM after 30 mins by propidium iodide staining based confocal microscopic analysis; conditions: pancreatic acinar cell, 0.5 h
Method in brief: (§1)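 As a parallel cytotoxicity control, freshly isolated murine pancreatic acinar cells were exposed to compounds alone, without TLCS, at 0.1, 1.0 and 10 µM or at 1 and 10 µM. Necrotic cell death was scored.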

Pancreatic acinar cell [4] = assay: Inhibition of taurolithocholate acid 3-sulfate-induced necrosis in CD1 mouse pancreatic acinar cells at 1 to 10 uM after 30 mins by propidium iodide staining based confocal microscopic analysis; type: functional
Method in brief: (§2)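 Freshly isolated murine pancreatic acinar cells were exposed to the pancreatitis toxin taurolithocholate acid 3-sulphate (500 µM) with inhibitor at 0.1, 1.0 and 10 µM or at 1 and 10 µM.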

Pancreatic acinar cell [5] = assay: Inhibition of taurolithocholate acid 3-sulfate-induced necrosis in CD1 mouse pancreatic acinar cells at 10 uM after 30 mins by propidium iodide staining based confocal microscopic analysis; type: functional; method in brief: as §2
[6] = Cytotoxicity against CD1 mouse pancreatic acinar cells at 1 to 10 uM after 30 mins by propidium iodide staining based confocal microscopic analysis; conditions: pancreatic acinar cell, 0.5 h; method in brief: as §1
Pancreatic acinar cell [7] = assay: Inhibition of taurolithocholate acid 3-sulfate-induced necrosis in CD1 mouse pancreatic acinar cells at 1 uM after 30 mins by propidium iodide staining based confocal microscopic analysis; type: functional; method in brief: as §2
[8] = Cytotoxicity against CD1 mouse pancreatic acinar cells at 10 uM after 30 mins by propidium iodide staining based confocal microscopic analysis; conditions: pancreatic acinar cell, 0.5 h; method in brief: as §1

SMILES | inhibition (Pancreatic acinar cell [1]) | inhibition (Pancreatic acinar cell [2]) | Activity [3] | inhibition (Pancreatic acinar cell [4]) | inhibition (Pancreatic acinar cell [5]) | Activity [6] | inhibition (Pancreatic acinar cell [7]) | Activity [8]
CSCC[C@H](NC(=O)NCc1ccc(N)cc1)C(=O)N1CCC[C@H]1c1ccccc1SC | Active | Active | Non-toxic | Active | – | – | – | –
CCOC(=O)[C@H](CCSC)NC(=O)NCc1ccc(N)cc1 | – | – | – | – | Active | Non-toxic | inactive | –
Nc1ccc(CNC(=O)NCC(=O)N2CCC[C@@H]2c2ccccc2Br)cc1 | – | – | – | – | Active | – | inactive | Toxic
